Reference: ChEMBL document CHEMBL5260840 (J Med Chem, 2019)

How the values were obtained:
Type in all cases: cell-based
[1] = biological target: T1, von Hippel-Lindau disease tumor suppressor/Bromodomain-containing protein 7 (Homo sapiens) (UniProt Q9NPI1+P40337); test: PROTAC activity at VHL/BRD7 in human HeLa cells assessed as remaining BRD7 protein level at 1 uM incubated for 4 hrs by Western blot analysis relative to control
[2] = biological target: T2, von Hippel-Lindau disease tumor suppressor/Bromodomain-containing protein 9 (Homo sapiens) (UniProt Q9H8M2+P40337); test: PROTAC activity at VHL/BRD9 in human Ri-1 cells assessed as remaining BRD9 protein level at 1 uM incubated for 2 hrs by Western blot analysis relative to control
Method in brief: (§1)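 Ri-1 cells exposed to compound for the stated time before harvest; BRD9, BRD7 and β-actin measured by Western blot, band intensities quantified and set against DMSO-treated control.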

[3] = biological target: T1, von Hippel-Lindau disease tumor suppressor/Bromodomain-containing protein 7 (Homo sapiens); test: PROTAC activity at VHL/BRD7 in human Ri-1 cells assessed as remaining BRD7 protein level at 1 uM incubated for 2 hrs by Western blot analysis relative to control
[4] = biological target: T2, von Hippel-Lindau disease tumor suppressor/Bromodomain-containing protein 9 (Homo sapiens); test: PROTAC activity at VHL/BRD9 in human Ri-1 cells assessed as remaining BRD9 protein level at 1 uM incubated for 8 hrs by Western blot analysis relative to control; method in brief: as §1
[5] = biological target: T1, von Hippel-Lindau disease tumor suppressor/Bromodomain-containing protein 7 (Homo sapiens); test: PROTAC activity at VHL/BRD7 in human Ri-1 cells assessed as remaining BRD7 protein level at 1 uM incubated for 8 hrs by Western blot analysis relative to control
[6] = biological target: T2, von Hippel-Lindau disease tumor suppressor/Bromodomain-containing protein 9 (Homo sapiens); test: PROTAC activity at VHL/BRD9 in human Ri-1 cells assessed as remaining BRD9 protein level at 100 nM incubated for 8 hrs by Western blot analysis relative to control; method in brief: as §1
[7] = biological target: T2, von Hippel-Lindau disease tumor suppressor/Bromodomain-containing protein 9 (Homo sapiens); test: PROTAC activity at VHL/BRD9 in human Ri-1 cells assessed as remaining BRD9 protein level at 10 nM incubated for 8 hrs by Western blot analysis relative to control; method in brief: as §1
[8] = biological target: T2, von Hippel-Lindau disease tumor suppressor/Bromodomain-containing protein 9 (Homo sapiens); test: PROTAC activity at VHL/BRD9 in human Ri-1 cells assessed as remaining BRD9 protein level at 1 nM incubated for 8 hrs by Western blot analysis relative to control; method in brief: as §1
[9] = biological target: T2, von Hippel-Lindau disease tumor suppressor/Bromodomain-containing protein 9 (Homo sapiens); test: PROTAC activity at VHL/BRD9 in human Ri-1 cells assessed as remaining BRD9 protein level at 0.1 nM incubated for 8 hrs by Western blot analysis relative to control; method in brief: as §1
[10] = biological target: T2, von Hippel-Lindau disease tumor suppressor/Bromodomain-containing protein 9 (Homo sapiens); test: PROTAC activity at VHL/BRD9 in human Ri-1 cells assessed as remaining BRD9 protein level at 10000 nM incubated for 2 hrs by Western blot analysis relative to control; method in brief: as §1
[11] = biological target: T2, von Hippel-Lindau disease tumor suppressor/Bromodomain-containing protein 9 (Homo sapiens); test: PROTAC activity at VHL/BRD9 in human Ri-1 cells assessed as remaining BRD9 protein level at 100 nM incubated for 2 hrs by Western blot analysis relative to control; method in brief: as §1
[12] = biological target: T2, von Hippel-Lindau disease tumor suppressor/Bromodomain-containing protein 9 (Homo sapiens); test: PROTAC activity at VHL/BRD9 in human Ri-1 cells assessed as remaining BRD9 protein level at 10 nM incubated for 2 hrs by Western blot analysis relative to control; method in brief: as §1
[13] = biological target: T2, von Hippel-Lindau disease tumor suppressor/Bromodomain-containing protein 9 (Homo sapiens); test: PROTAC activity at VHL/BRD9 in human Ri-1 cells assessed as remaining BRD9 protein level at 1 nM incubated for 2 hrs by Western blot analysis relative to control; method in brief: as §1
[14] = biological target: T1, von Hippel-Lindau disease tumor suppressor/Bromodomain-containing protein 7 (Homo sapiens); test: PROTAC activity at VHL/BRD7 in human Ri-1 cells assessed as remaining BRD7 protein level at 100 nM incubated for 8 hrs by Western blot analysis relative to control; method in brief: as §1
[15] = biological target: T1, von Hippel-Lindau disease tumor suppressor/Bromodomain-containing protein 7 (Homo sapiens); test: PROTAC activity at VHL/BRD7 in human Ri-1 cells assessed as remaining BRD7 protein level at 10 nM incubated for 8 hrs by Western blot analysis relative to control; method in brief: as §1
[16] = biological target: T1, von Hippel-Lindau disease tumor suppressor/Bromodomain-containing protein 7 (Homo sapiens); test: PROTAC activity at VHL/BRD7 in human Ri-1 cells assessed as remaining BRD7 protein level at 1 nM incubated for 8 hrs by Western blot analysis relative to control
[17] = biological target: T1, von Hippel-Lindau disease tumor suppressor/Bromodomain-containing protein 7 (Homo sapiens); test: PROTAC activity at VHL/BRD7 in human Ri-1 cells assessed as remaining BRD7 protein level at 0.1 nM incubated for 8 hrs by Western blot analysis relative to control
[18] = biological target: T1, von Hippel-Lindau disease tumor suppressor/Bromodomain-containing protein 7 (Homo sapiens); test: PROTAC activity at VHL/BRD7 in human Ri-1 cells assessed as remaining BRD7 protein level at 10000 nM incubated for 2 hrs by Western blot analysis relative to control; method in brief: as §1
[19] = biological target: T1, von Hippel-Lindau disease tumor suppressor/Bromodomain-containing protein 7 (Homo sapiens); test: PROTAC activity at VHL/BRD7 in human Ri-1 cells assessed as remaining BRD7 protein level at 100 nM incubated for 2 hrs by Western blot analysis relative to control; method in brief: as §1
[20] = biological target: T1, von Hippel-Lindau disease tumor suppressor/Bromodomain-containing protein 7 (Homo sapiens); test: PROTAC activity at VHL/BRD7 in human Ri-1 cells assessed as remaining BRD7 protein level at 10 nM incubated for 2 hrs by Western blot analysis relative to control
[21] = biological target: T1, von Hippel-Lindau disease tumor suppressor/Bromodomain-containing protein 7 (Homo sapiens); test: PROTAC activity at VHL/BRD7 in human Ri-1 cells assessed as remaining BRD7 protein level at 1 nM incubated for 2 hrs by Western blot analysis relative to control

T1 sequence (P40337 whole entry, looked up): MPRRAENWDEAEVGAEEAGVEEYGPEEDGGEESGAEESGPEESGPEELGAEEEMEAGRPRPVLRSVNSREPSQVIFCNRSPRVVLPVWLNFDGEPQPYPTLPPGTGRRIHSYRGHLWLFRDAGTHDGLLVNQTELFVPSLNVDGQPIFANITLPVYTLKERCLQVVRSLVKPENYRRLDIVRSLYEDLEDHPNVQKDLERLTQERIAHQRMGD
T1 sequence (Q9NPI1 whole entry, looked up): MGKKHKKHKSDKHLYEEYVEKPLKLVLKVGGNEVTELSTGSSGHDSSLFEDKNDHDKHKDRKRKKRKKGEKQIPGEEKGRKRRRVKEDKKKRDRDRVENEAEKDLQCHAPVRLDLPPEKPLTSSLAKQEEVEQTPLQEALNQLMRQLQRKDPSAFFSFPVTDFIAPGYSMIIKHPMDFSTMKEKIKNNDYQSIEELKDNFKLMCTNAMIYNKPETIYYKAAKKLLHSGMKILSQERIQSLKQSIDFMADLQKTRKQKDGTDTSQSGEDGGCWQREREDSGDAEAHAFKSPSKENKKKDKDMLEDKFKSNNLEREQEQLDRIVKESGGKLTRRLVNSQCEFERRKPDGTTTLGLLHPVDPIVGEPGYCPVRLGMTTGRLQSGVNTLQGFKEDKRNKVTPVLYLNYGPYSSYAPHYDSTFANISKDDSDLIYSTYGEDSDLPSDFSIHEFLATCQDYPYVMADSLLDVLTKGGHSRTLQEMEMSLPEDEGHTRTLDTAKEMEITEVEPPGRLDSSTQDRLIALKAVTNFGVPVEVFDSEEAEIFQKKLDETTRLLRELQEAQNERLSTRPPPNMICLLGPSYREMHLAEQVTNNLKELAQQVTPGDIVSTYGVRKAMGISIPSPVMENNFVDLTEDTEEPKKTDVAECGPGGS
T2 sequence (P40337 whole entry, looked up): as the sequence (P40337 whole entry, looked up) above
T2 sequence (Q9H8M2 whole entry, looked up): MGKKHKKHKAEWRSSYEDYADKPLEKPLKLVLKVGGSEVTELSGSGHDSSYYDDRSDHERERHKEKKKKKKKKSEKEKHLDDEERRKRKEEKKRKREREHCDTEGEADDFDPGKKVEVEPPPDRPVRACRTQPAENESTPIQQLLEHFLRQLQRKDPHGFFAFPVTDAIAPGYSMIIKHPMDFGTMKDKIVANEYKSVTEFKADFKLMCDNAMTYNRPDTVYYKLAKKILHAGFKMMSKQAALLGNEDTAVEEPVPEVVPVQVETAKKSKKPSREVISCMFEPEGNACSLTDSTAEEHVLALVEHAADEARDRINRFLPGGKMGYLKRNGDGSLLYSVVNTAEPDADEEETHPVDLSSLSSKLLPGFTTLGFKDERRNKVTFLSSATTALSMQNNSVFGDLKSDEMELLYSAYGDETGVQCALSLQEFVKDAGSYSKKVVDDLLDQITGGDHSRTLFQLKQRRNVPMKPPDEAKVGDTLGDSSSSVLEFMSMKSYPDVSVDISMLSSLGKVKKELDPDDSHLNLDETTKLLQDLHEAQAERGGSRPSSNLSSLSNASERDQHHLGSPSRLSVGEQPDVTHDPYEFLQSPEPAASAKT

SMILES: COc1cc(-c2cn(C)c(=O)c3cnccc23)cc(OC)c1CN1CCN(CCOCCOc2cc(-c3scnc3C)ccc2CNC(=O)[C@@H]2C[C@@H](O)CN2C(=O)[C@@H](NC(=O)C2(F)CC2)C(C)(C)C)CC1
- Activity [1]: 8%
- Activity [2]: 44%
- Activity [3]: 63%
- Activity [4]: 6%
- Activity [5]: 8%
- Activity [6]: 63%
- Activity [7]: 103%
- Activity [8]: 109%
- Activity [9]: 117%
- Activity [10]: 66%
- Activity [11]: 50%
- Activity [12]: 113%
- Activity [13]: 110%
- Activity [14]: 152%
- Activity [15]: 155%
- Activity [16]: 155%
- Activity [17]: 155%
- Activity [18]: 33%
- Activity [19]: 75%
- Activity [20]: 123%
- Activity [21]: 101%
